Results on 31 compounds are retold here after ChEMBL document CHEMBL2040792, “New chromene scaffolds for adenosine A(2A) receptors: synthesis, pharmacology and structure-activity relationships” (Eur J Med Chem, 2012).

Format in all cases: cell-based
Experiment [1] has as its target T1, Adenosine receptor A1 (Homo sapiens) (UniProt P30542).
T1 sequence (whole entry): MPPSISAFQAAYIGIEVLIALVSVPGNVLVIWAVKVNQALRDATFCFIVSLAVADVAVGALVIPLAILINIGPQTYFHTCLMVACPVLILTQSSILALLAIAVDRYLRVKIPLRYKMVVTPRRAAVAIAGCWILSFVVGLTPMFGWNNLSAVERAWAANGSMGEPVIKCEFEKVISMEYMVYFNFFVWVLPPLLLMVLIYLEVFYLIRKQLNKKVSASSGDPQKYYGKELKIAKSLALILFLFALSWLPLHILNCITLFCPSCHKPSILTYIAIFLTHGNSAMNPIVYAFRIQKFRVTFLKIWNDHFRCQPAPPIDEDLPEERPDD
Description: Displacement of [3H]DPCPX from human adenosine A1 receptor expressed in CHO cells at 10 uM after 60 mins by beta scintillation counting. In short, it runs like this: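 CHO-A1 membranes (15 µg protein) in Hepes/NaCl/MgCl2 buffer with adenosine deaminase, pH 7.4. Test compound at 10 µM with 2 nM [3H]DPCPX, 60 min at 25 °C, in duplicate. Nonspecific binding with 10 µM (R)-PIA. Percent inhibition read after filtration.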
On the technique in general: In a radioligand displacement assay an active substance lowers the binding of a labelled ligand.

The target in experiment [2] is T2, Adenosine receptor A2a (Homo sapiens, UniProt P29274). Nature of the experiment: Displacement of [3H]ZM241385 from human adenosine A2A receptor expressed in human HeLa cells at 10 uM after 30 mins by beta scintillation counting. In short, it runs like this: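 Single-point screen at 10 µM on HeLa-A2A membranes (10 µg protein), Tris/EDTA/MgCl2 buffer with adenosine deaminase, pH 7.4. 3 nM [3H]ZM241385, 30 min at 25 °C, in duplicate. Nonspecific binding with 50 µM NECA. Percent inhibition.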
T2 sequence (P29274 whole entry): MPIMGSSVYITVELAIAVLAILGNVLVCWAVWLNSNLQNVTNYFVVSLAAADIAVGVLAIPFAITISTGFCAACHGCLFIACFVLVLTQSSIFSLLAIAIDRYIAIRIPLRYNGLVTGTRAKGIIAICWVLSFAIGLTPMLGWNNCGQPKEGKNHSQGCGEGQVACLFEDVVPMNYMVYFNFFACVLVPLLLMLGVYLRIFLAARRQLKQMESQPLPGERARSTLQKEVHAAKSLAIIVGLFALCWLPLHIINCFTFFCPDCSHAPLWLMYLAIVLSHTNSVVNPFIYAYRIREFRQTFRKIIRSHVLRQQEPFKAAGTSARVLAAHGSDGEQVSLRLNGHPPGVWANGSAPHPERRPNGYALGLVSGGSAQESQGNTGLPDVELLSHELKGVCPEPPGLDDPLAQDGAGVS

Experiment [3] deals with T3, Adenosine receptor A2b (Homo sapiens) (UniProt P29275).
T3 sequence (whole entry): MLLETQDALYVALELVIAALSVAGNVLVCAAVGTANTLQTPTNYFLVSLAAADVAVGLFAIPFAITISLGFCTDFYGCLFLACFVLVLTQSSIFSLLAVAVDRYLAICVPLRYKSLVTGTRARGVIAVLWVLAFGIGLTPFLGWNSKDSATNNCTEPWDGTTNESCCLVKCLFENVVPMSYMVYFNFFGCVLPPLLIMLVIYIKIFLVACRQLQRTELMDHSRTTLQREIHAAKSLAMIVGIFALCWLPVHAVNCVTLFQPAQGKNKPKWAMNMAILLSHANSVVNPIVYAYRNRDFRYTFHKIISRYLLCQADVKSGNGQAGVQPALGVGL
Description: Displacement of [3H]DPCPX from human adenosine A2B receptor expressed in HEK293 cells at 10 uM after 30 mins by beta scintillation counting. In short, it runs like this:
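Percent inhibition at 10 µM in HEK-293-A2B membranes (18 µg protein), pH 6.5 Tris buffer with benzamidine, bacitracin and adenosine deaminase. 35 nM [3H]DPCPX, 30 min at 25 °C, in duplicate. Nonspecific binding with 400 µM NECA.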

The target of experiment [4] is T4, Adenosine receptor A3 (Homo sapiens) (UniProt P0DMS8).
T4 sequence (whole entry): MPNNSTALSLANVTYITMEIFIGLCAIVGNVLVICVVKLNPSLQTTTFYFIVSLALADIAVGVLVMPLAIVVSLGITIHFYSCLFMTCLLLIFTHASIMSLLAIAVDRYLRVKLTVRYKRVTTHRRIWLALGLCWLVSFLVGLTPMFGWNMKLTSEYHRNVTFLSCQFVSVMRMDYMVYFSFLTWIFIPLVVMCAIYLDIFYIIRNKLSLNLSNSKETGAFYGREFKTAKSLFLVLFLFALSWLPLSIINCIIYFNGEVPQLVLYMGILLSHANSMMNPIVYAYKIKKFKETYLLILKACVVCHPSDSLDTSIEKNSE
Nature of the experiment: Displacement of [3H]NECA from human adenosine A3 receptor expressed in human HeLa cells at 10 uM after 180 mins by beta scintillation counting. In short, it runs like this:
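HeLa-A3 membranes (90 µg protein) in 50 mM Tris-HCl, 1 mM EDTA, 5 mM MgCl2, 2 UI/mL adenosine deaminase, pH 7.4. Test compound at 10 µM with 30 nM [3H]NECA, 180 min at 25 °C, in triplicate. Nonspecific binding with 100 µM (R)-PIA. Percent inhibition read after GF/B filtration.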

The target of experiment [5] is T2, Adenosine receptor A2a. Description: Displacement of [3H]ZM241385 from human adenosine A2A receptor expressed in human HeLa cells after 30 mins by beta scintillation counting. In short, it runs like this:
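HeLa-A2A membranes (10 µg protein) in 50 mM Tris-HCl, 1 mM EDTA, 10 mM MgCl2, 2 UI/mL adenosine deaminase, pH 7.4, with 3 nM [3H]ZM241385. Nonspecific binding with 50 µM NECA. Incubated 30 min at 25 °C, in duplicate. Six concentrations (10 nM-100 µM); IC50 by nonlinear regression, converted to Ki by Cheng-Prusoff.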

Each structure is given as a SMILES string.

The inhibition is the relative decrease from the control value, in per cent. Low values mean little suppression, high ones strong suppression. For orientation: Ki means a dissociation constant, usually derived from enzyme kinetics or from competition with a known ligand. Lower therefore signals a stronger hold on the target.

Consider `N=c1oc2ccc(Br)cc2cc1C(=O)NCCO`, for which the inhibition in experiment [1] stood at 26%; at Adenosine receptor A2a [2] it was 6%; in experiment [3], 15%; in experiment [4], 0%.

As to `O=C(NC1CCCC1)c1cc2ccccc2oc1=O`, the inhibition was 16% in experiment [1], 1% at Adenosine receptor A2a [2], 18% in experiment [3] and 20% in experiment [4].

Consider `N=c1oc2ccc(Br)cc2cc1C(=O)NCCCO`, for which the inhibition worked out at 32% in experiment [1], 14% at Adenosine receptor A2a [2], 25% in experiment [3] and 17% in experiment [4].

As to `COc1cc(Br)cc2cc(C(=O)NCCCO)c(=N)oc12`, the inhibition in experiment [1] was determined as 31%; on Adenosine receptor A2a [2], 16%; in experiment [3], 30%; in experiment [4], 23%.

`COc1cccc2cc(C(=O)NCCO)c(=O)oc12`: the inhibition in experiment [1] turned out to be 12%; on Adenosine receptor A2a [2], 1%; in experiment [3], 7%; in experiment [4], 1%.

In the case of `O=C(NCCCN1CCN(CCCNC(=O)c2cc3ccccc3oc2=O)CC1)c1cc2ccccc2oc1=O`, the inhibition was 9% in experiment [1], 1% at Adenosine receptor A2a [2], 22% in experiment [3] and 15% in experiment [4].

`O=C(NCC(O)CO)c1cc2cc(Cl)ccc2oc1=O` (stereo not drawn): the inhibition in experiment [1] worked out at 21%; at Adenosine receptor A2a [2] it was 2%; in experiment [3], 23%; in experiment [4] it was 1%.

For `CCC(CO)NC(=O)c1cc2cc(Cl)ccc2oc1=N` (stereo not drawn), the inhibition is 7% in experiment [1], 15% on Adenosine receptor A2a [2], 9% in experiment [3] and 0% in experiment [4].

Turning to `O=C(NCC(O)CO)c1cc2cccc(O)c2oc1=O` (stereo not drawn), the inhibition in experiment [1] was determined as 4%; on Adenosine receptor A2a [2] it was 11%; in experiment [3] it was 29%; in experiment [4] it was 22%.

For the compound `COc1cccc2cc(C(C)=O)c(=O)oc12`, the inhibition in experiment [1] came to 10%; on Adenosine receptor A2a [2] it was 1%; in experiment [3], 15%; in experiment [4] it was 1%.

As for `COc1cccc2c1OC(C)(O)C(C(C)=O)=C2` (stereo not drawn), the inhibition stood at 6% in experiment [1], 10% at Adenosine receptor A2a [2], 24% in experiment [3] and 30% in experiment [4].

As to `COc1cccc2cc(C(=O)Nc3c(C#N)ncn3-c3ccccc3)c(=N)oc12`, the inhibition in experiment [1] was 33%; on Adenosine receptor A2a [2], over 70%; in experiment [3], 9%; in experiment [4] it was 40%. Besides, at Adenosine receptor A2a [5], affinity was put at a Ki of 1000 nM.

Regarding `CCOC(CNC(=O)c1cc2cccc(OC)c2oc1=N)OCC`, the inhibition in experiment [1] is 40%; on Adenosine receptor A2a [2], over 70%; in experiment [3], 51%; in experiment [4], 15%. Further, the affinity on Adenosine receptor A2a [5] corresponds to a Ki of 1580 nM.

In the case of `O=C(NCCCO)c1cc2ccccc2oc1=O`, the inhibition in experiment [1] came to 24%; on Adenosine receptor A2a [2], 10%; in experiment [3], 19%; in experiment [4], 6%.

Turning to `COCCNC(=O)c1cc2cc(Cl)ccc2oc1=N`, the inhibition is 17% in experiment [1], 10% on Adenosine receptor A2a [2], 9% in experiment [3] and 13% in experiment [4].

Consider `COc1cccc2cc(C(=O)NCCO)c(=N)oc12`, for which the inhibition is 47% in experiment [1], over 70% at Adenosine receptor A2a [2], 65% in experiment [3] and 23% in experiment [4]. At Adenosine receptor A2a [5], this compound showed a Ki of 1000 nM.

Regarding `COc1cccc2cc(C(=O)NCCCO)c(=N)oc12`, the inhibition in experiment [1] was 47%; on Adenosine receptor A2a [2], over 70%; in experiment [3] it was 42%; in experiment [4], 1%. On Adenosine receptor A2a [5], this compound had a Ki of 631 nM.

With `N=c1oc2ccc(Br)cc2cc1C(=O)NCC(O)CO` (stereo not drawn), the inhibition in experiment [1] is 11%; at Adenosine receptor A2a [2] it was 8%; in experiment [3], 4%; in experiment [4], 10%.

Consider `CCC(CO)NC(=O)c1cc2cc(Br)ccc2oc1=N` (stereo not drawn), for which the inhibition in experiment [1] amounted to 20%; on Adenosine receptor A2a [2] it was 3%; in experiment [3], 4%; in experiment [4], 24%.

With `COc1cccc2cc(C(=O)Nc3c(C#N)ncn3-c3ccc(C#N)cc3)c(=N)oc12`, the inhibition in experiment [1] was found to be 18%; at Adenosine receptor A2a [2], 41%; in experiment [3], 10%; in experiment [4], 1%.

In the case of `COc1cccc2cc(C(=O)NCC(O)CO)c(=O)oc12` (stereo not drawn), the inhibition in experiment [1] stood at 14%; on Adenosine receptor A2a [2], 7%; in experiment [3], 25%; in experiment [4], 1%.

In the case of `COc1cccc2cc(C(=O)N[C@@H](CO)C(=O)O)c(=O)oc12`, the inhibition in experiment [1] stood at 12%; on Adenosine receptor A2a [2], 6%; in experiment [3], 24%; in experiment [4] it was 3%.

With `O=C(NCCCO)c1cc2cccc(O)c2oc1=O`, the inhibition in experiment [1] turned out to be 18%; on Adenosine receptor A2a [2], 1%; in experiment [3], 24%; in experiment [4] it was 8%.

Consider `COc1cccc2cc(C(=O)NC(CO)(CO)CO)c(=N)oc12`, for which the inhibition turned out to be 19% in experiment [1], 24% on Adenosine receptor A2a [2], 28% in experiment [3] and 18% in experiment [4].

`COc1cccc2cc(C(=O)NCC(=O)O)c(=O)oc12`: the inhibition in experiment [1] was found to be 27%; on Adenosine receptor A2a [2], 13%; in experiment [3], 35%; in experiment [4], 15%.

`CCC(CO)NC(=O)c1cc2cccc(OC)c2oc1=N` (stereo not drawn): the inhibition in experiment [1] came to 24%; on Adenosine receptor A2a [2] it was 66%; in experiment [3] it was 39%; in experiment [4], 6%.

For `N=c1oc2ccc(Br)cc2cc1C(=O)NC1CCCCC1`, the inhibition in experiment [1] turned out to be 5%; at Adenosine receptor A2a [2] it was 1%; in experiment [3], 10%; in experiment [4] it was 8%.

As for `O=C(O)CNC(=O)c1cc2ccccc2oc1=O`, the inhibition in experiment [1] was found to be 1%; at Adenosine receptor A2a [2] it was 2%; in experiment [3] it was 9%; in experiment [4] it was 0%.

On to `COCCNC(=O)c1cc2cccc(OC)c2oc1=O`, for which the inhibition in experiment [1] came out at 45%; on Adenosine receptor A2a [2], 65%; in experiment [3] it was 18%; in experiment [4] it was 0%.

Take `N=c1oc2ccc(Br)cc2cc1C(=O)NC1CCCC1`: the inhibition in experiment [1] came to 17%; at Adenosine receptor A2a [2], 5%; in experiment [3] it was 28%; in experiment [4] it was 0%.

`COc1ccc(-n2cnc(C#N)c2NC(=O)c2cc3cccc(OC)c3oc2=N)cc1`: the inhibition in experiment [1] is 37%; at Adenosine receptor A2a [2], 58%; in experiment [3], 5%; in experiment [4], 42%.
